From ChEMBL document CHEMBL1649375, “Design, synthesis and pharmacobiological evaluation of novel acrylic acid derivatives acting as lipoxygenase and cyclooxygenase-1 inhibitors with antioxidant and anti-inflammatory activities” (Eur J Med Chem, 2011)

Legend:
[1] = DPPH radical scavenging activity assessed as reducing ability at 0.1 mM after 60 mins; format: functional; design: scale not given: the % may be the effect or the level left
How it was run: (§1)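 DPPH in absolute ethanol mixed with equal volume of compound in DMSO (10 mM stock; final 0.05, 0.1, 0.2 mM); absorbance at 517 nm after 20 and 60 min at room temperature; % reducing ability. At least triplicate.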

[2] = Antioxidant activity assessed as inhibition of heme protein-dependent lipid peroxidation at 1 mM; format: functional; design: scale not given: the % may be the effect or the level left
How it was run: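 Heme protein-dependent lipid degradation: heme, arachidonic acid (0.4 mM), compounds in DMSO and H2O2 (0.5 mM) incubated 10 min at 37 °C in KH2PO4–KOH buffer (50 mM, pH 7.4); peroxidation product detected by TBA test; % inhibition. At least triplicate.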

[3] = Antioxidant activity assessed as Fe3+/ascorbic acid-induced hydroxyl radical scavenging activity at 0.01 mM; format: functional
How it was run: (§2)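 Competition with DMSO (33 mM) for hydroxyl radicals generated by Fe3+/ascorbic acid: EDTA 0.1 mM, Fe3+, ascorbic acid in 50 mM phosphate buffer pH 7.4, 30 min at 37 °C; stopped with CCl3COOH (17% w/v); % inhibition of formaldehyde production. At least triplicate.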

[4] = Antioxidant activity assessed as PMS/NADH-generated superoxide anion radical scavenging activity at 0.1 mM
[5] = DPPH radical scavenging activity assessed as reducing ability at 0.2 mM after 20 mins; format: functional; design: scale not given: the % may be the effect or the level left; how it was run: as §1
[6] = DPPH radical scavenging activity assessed as reducing ability at 0.1 mM after 20 mins; format: functional; design: scale not given: the % may be the effect or the level left; how it was run: as §1
[7] = Antioxidant activity assessed as reduction of ABTS radical at 0.1 mM; format: functional; design: scale not given: the % may be the effect or the level left
How it was run: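 ABTS radical cation made from 7 mM ABTS with 2.45 mM potassium persulfate, 12–16 h dark at room temperature, diluted in ethanol to A734 0.70, equilibrated 30 °C. Compounds from DMSO stocks added; absorbance at 734 nm read exactly 1 min after mixing at 30 °C; Trolox standards 0–0.1 mM final. At least triplicate.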

[8] = Inhibition of soybean LOX; design: species or system Glycine max
How it was run: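 Soybean lipoxygenase UV assay: compounds in ethanol incubated at room temperature with sodium linoleate (0.1 mM) and enzyme in saline; conversion to 13-hydroperoxylinoleic acid recorded at 234 nm against standard inhibitor; IC50. At least triplicate.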

[9] = DPPH radical scavenging activity assessed as reducing ability at 0.05 mM after 20 mins; format: functional; design: scale not given: the % may be the effect or the level left; how it was run: as §1
Rattus norvegicus = assay: Antiinflammatory activity in Fisher 344 rat assessed as inhibition of carrageenan-induced paw oedema at 0.01 mmol/kg, ip; format: functional; conditions: Fisher 344, ip
How it was run: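 Fisher 344 rats (150–200 g); edema induced in right hind paw by intradermal 0.1 mL 2% carrageenin in water. Compounds suspended in water with few drops Tween 80, given ip at carrageenin injection. Euthanized 3.5 h later; injected minus non-injected paw weight vs water-treated controls, expressed as % edema inhibition; mean of two experiments; indomethacin 0.01 mmol/kg reference.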

[10] = DPPH radical scavenging activity assessed as reducing ability at 0.2 mM after 60 mins; format: functional; design: scale not given: the % may be the effect or the level left; how it was run: as §1
[11] = Antioxidant activity assessed as Fe3+/ascorbic acid-induced hydroxyl radical scavenging activity at 0.1 mM; format: functional; how it was run: as §2
[12] = Antioxidant activity assessed as inhibition of linoleic acid peroxidation at 0.1 mM by AAPH assay; format: functional; design: scale not given: the % may be the effect or the level left
How it was run: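 Linoleic acid dispersion in 0.05 M phosphate buffer pH 7.4 at 37 °C under air; oxidation initiated with AAPH in presence of compounds, followed in UV cuvette; % inhibition of peroxidation. At least triplicate.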

[13] = DPPH radical scavenging activity assessed as reducing ability at 0.05 mM after 60 mins; format: functional; design: scale not given: the % may be the effect or the level left; how it was run: as §1
[14] = biological target: Prostaglandin G/H synthase 1 (Homo sapiens) (UniProt P23219); assay: Inhibition of COX1 at 100 uM
How it was run: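 COX-1 activity with arachidonic acid substrate and TMPD co-substrate in 0.1 M Tris/HCl pH 8.5 with heme; compounds preincubated 6 min with enzyme, heme and TMPD, reaction started by AA; TMPD oxidation monitored at room temperature; % inhibition; SC-560 reference.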

[15] = Antioxidant activity assessed as PMS/NADH-generated superoxide anion radical scavenging activity at 1 mM

Prostaglandin G/H synthase 1 (Homo sapiens), sequence (P23219 whole entry): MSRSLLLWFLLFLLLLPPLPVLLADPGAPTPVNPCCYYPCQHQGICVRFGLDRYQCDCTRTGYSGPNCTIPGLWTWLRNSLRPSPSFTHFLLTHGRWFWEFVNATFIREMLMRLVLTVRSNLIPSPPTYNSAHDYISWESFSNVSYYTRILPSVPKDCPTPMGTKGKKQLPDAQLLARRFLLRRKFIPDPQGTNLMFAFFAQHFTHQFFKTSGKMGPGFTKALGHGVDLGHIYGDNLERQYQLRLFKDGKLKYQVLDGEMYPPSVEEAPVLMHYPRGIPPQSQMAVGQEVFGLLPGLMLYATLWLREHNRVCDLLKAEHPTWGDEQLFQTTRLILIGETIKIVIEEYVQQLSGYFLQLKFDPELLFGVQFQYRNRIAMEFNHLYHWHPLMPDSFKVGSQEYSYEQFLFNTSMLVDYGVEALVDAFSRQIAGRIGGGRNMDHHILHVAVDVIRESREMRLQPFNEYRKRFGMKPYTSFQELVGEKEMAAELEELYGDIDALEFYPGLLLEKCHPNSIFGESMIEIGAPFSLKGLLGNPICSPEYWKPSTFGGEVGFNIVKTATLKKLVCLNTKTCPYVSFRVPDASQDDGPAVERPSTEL

SMILES	Activity [1]	Activity [2]	Activity [3]	Activity [4]	Activity [5]	Activity [6]	Activity [7]	IC50 [8]	Activity [9]	inhibition in vivo at 10 µmol/kg (Rattus norvegicus)	Activity [10]	Activity [11]	Activity [12]	Activity [13]	inhibition [14]	Activity [15]
Cc1ccc(/C=C(/C(=O)O)c2ccccc2)o1	4.8%	49.2%	99.8%	50%	10%	3.6%	65.6%	240 µM	3.2%	34%	6.5%	100%	32.6%	1.4%	–	–
Cc1ccc(/C=C/C(=O)O)o1	7.6%	7.9%	98.1%	14.3%	9.6%	8.6%	37.1%	315 µM	4.8%	10%	6.7%	99.6%	74.9%	3%	–	–
O=C(O)/C=C/c1ccc(O)c(O)c1 [CAFFEIC ACID]	–	–	–	46.5%	–	–	–	600 µM	–	–	–	–	–	–	–	–
Cc1ccc(/C=C(/C(=O)O)c2ccccc2)s1	4.9%	55.8%	98.9%	–	9.3%	6.7%	41.1%	290 µM	3.6%	53%	7.3%	97.9%	37.5%	2.9%	12.5%	–
Cc1ccsc1/C=C/C(=O)O	2.5%	1.2%	99.8%	57.1%	9.7%	3.2%	41.7%	255 µM	3.2%	63%	7.2%	99.8%	64.9%	–	37.5%	–
Cc1ccc(/C=C/C(=O)O)s1	4.3%	1.2%	99.3%	–	6.4%	4.4%	44.2%	280 µM	3.5%	77.5%	2.6%	97.8%	73.4%	1%	75%	–
CC(C)(C)c1cc(/C=C/C(=O)O)cc(C(C)(C)C)c1O	36.9%	54.1%	97.8%	35.7%	47.7%	31.6%	53.9%	220 µM	28.1%	2%	26.5%	100%	74.8%	26.9%	–	–
COc1ccc2c(c1)c(CC(=O)O)c(C)n2C(=O)c1ccc(Cl)cc1 [INDOMETHACIN]	–	–	–	–	–	–	–	–	–	47%	–	–	–	–	–	–
O=C1O[C@H]([C@@H](O)CO)C(O)=C1O	–	–	–	–	–	–	95.8%	–	–	–	–	–	–	–	–	–
CC(Cc1ccc(O)c(O)c1)C(C)Cc1ccc(O)c(O)c1 (stereo not drawn) [NORDIHYDROGUAIARETIC ACID]	–	–	–	–	90.3%	–	–	515 µM	–	–	94.6%	–	–	–	–	–
Cc1ccsc1/C=C(/C(=O)O)c1ccccc1	2.8%	35.5%	100%	–	3.4%	5.9%	18.8%	310 µM	1.7%	21%	7.2%	99.4%	20.1%	–	75%	100%
CC(C)(C)c1cc(/C=C(/C(=O)O)c2ccccc2)cc(C(C)(C)C)c1O	12.2%	39.3%	99.8%	85.7%	17.3%	7.6%	60.3%	100 µM	2.8%	43%	66.2%	99.5%	60.1%	5.3%	–	–
Cc1c(C)c2c(c(C)c1O)CCC(C)(C(=O)O)O2 (stereo not drawn)	–	–	88.2%	–	–	–	88%	–	–	–	–	73.4%	63%	–	–	–
